# Laboratory results as given in ChEMBL document CHEMBL1933063, “Investigation of chalcones and benzochalcones as inhibitors of breast cancer resistance protein” (Bioorg Med Chem, 2012).
# The source made the active and inactive calls. No cut-off for these calls is given here.
# Legend:
# [1] = target: ATP-dependent translocase ABCB1 (Homo sapiens, UniProt P08183); assay: Inhibition of MDR1 in human A2780adr cells assessed as calcein AM accumulation at 10 uM by fluorimetry; format: cell-based; details: a2780 adr
# ATP-dependent translocase ABCB1, sequence (P08183 whole entry): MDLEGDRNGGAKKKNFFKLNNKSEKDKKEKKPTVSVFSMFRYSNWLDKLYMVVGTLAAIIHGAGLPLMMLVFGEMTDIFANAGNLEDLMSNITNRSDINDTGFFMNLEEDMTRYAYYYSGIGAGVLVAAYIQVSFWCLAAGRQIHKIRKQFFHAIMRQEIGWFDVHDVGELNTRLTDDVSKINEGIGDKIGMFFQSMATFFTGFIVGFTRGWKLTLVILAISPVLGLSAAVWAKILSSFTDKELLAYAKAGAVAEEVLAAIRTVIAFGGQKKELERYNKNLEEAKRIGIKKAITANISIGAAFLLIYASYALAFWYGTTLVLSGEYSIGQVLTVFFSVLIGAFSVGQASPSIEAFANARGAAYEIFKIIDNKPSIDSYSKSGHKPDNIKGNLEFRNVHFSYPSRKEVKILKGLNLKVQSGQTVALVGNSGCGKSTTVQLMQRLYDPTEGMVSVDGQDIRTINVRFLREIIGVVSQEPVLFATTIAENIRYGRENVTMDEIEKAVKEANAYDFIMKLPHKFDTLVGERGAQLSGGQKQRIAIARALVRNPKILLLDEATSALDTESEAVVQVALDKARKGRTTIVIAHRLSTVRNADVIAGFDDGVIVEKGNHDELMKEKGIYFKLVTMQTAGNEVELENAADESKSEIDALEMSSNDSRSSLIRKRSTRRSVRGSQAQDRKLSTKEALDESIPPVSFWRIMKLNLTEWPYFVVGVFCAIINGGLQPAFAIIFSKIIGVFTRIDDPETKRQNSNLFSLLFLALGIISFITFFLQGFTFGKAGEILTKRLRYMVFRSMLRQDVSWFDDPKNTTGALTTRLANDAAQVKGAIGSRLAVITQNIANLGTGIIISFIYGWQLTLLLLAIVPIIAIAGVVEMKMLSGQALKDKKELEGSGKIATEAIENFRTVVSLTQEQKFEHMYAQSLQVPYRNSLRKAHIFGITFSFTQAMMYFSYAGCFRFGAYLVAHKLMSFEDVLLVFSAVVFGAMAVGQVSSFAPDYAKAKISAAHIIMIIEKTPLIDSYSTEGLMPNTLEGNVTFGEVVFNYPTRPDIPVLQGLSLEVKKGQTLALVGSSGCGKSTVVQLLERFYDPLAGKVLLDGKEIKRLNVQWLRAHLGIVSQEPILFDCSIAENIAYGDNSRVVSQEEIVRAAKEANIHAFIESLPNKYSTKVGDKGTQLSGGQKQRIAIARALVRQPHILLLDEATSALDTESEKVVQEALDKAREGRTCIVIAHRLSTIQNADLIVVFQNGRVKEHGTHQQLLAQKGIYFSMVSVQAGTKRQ
# Outline: (§1)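 Calcein AM accumulation in A2780adr (P-gp) or 2008 MRP1 cells. Cells washed in Krebs-HEPES buffer, about 30,000 per well, preincubated 30 min with compound at 10 µM final. Calcein AM then added. Fluorescence (ex 485, em 520 nm) read every 60 s up to 90 min at 37 °C. Expressed as percent of vehicle control; n = 3.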
# [2] = target: Multidrug resistance-associated protein 1 (Homo sapiens, UniProt P33527); assay: Inhibition of MRP1 overexpressed in human 2008 MRP1 cells assessed as calcein AM accumulation at 10 uM by fluorimetry; format: cell-based; details: human, 2008, 10 µM; outline: as §1
# Multidrug resistance-associated protein 1, sequence (P33527 whole entry): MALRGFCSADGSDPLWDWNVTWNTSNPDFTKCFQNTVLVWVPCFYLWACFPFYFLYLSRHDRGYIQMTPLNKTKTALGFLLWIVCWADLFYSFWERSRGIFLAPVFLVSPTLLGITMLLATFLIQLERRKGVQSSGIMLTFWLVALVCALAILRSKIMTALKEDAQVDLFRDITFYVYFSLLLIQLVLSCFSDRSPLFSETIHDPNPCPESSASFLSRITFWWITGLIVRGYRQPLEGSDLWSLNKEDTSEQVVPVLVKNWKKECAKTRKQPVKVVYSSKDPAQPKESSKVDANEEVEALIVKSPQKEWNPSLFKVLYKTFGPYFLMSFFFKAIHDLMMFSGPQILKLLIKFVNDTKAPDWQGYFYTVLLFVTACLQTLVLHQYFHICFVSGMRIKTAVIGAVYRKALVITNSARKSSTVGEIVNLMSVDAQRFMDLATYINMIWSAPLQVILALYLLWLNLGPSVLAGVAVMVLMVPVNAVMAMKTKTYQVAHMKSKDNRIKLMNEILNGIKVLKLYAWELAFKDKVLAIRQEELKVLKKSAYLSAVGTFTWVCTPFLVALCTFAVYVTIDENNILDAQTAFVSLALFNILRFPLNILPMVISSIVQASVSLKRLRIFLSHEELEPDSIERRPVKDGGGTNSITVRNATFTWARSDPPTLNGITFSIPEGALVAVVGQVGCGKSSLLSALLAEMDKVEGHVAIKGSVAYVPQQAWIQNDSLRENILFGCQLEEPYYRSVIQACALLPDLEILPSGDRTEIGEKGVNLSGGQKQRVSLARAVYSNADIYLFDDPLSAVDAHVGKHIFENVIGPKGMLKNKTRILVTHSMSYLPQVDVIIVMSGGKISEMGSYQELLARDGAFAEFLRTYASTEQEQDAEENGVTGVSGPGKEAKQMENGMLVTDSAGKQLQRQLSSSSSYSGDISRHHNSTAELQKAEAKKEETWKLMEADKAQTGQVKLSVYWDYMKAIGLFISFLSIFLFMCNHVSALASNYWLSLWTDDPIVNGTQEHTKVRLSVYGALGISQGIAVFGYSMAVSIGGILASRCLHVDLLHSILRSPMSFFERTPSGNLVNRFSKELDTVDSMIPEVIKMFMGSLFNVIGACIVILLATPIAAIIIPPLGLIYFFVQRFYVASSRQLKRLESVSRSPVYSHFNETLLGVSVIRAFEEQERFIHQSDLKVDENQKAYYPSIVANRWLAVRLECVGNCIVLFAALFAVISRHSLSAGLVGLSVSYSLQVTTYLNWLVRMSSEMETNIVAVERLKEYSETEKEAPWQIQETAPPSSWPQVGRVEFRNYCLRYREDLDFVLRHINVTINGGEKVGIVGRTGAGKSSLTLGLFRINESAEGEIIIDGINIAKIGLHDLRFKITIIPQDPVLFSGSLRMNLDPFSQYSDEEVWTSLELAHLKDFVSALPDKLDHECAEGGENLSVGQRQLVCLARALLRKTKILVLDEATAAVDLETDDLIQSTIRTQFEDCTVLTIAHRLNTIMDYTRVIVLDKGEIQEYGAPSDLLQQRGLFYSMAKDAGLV
# [3] = tested on: MCF7/MX; assay: Potentiation of mitoxantrone anticancer activity against human MCF7/MX cells at 1 uM after 72 hrs by MTT assay; format: functional, cell-based
# Outline: (§2)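 Cells seeded (1250/well MDCK, 10,000/well MCF-7) and left 6 h at 37 °C, 5% CO2. Mitoxantrone or SN-38 dose range added with or without three concentrations of modulator, then 72 h incubation. MTT added for 1 h, cells lysed in DMSO, absorbance read at 544 nm minus 710 nm. EC50 derived; parental cells as controls; three independent experiments.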
# [4] = tested on: MCF7/MX; assay: Potentiation of mitoxantrone anticancer activity against human MCF7/MX cells at 3 uM after 72 hrs by MTT assay; format: functional, cell-based; outline: as §2
# [5] = tested on: MCF7/MX; assay: Potentiation of mitoxantrone anticancer activity against human MCF7/MX cells at 5 uM after 72 hrs by MTT assay; format: functional, cell-based; outline: as §2
# [6] = target: T1, Broad substrate specificity ATP-binding cassette transporter ABCG2 (Homo sapiens, UniProt Q9UNQ0); assay: Inhibition of BCRP in human MCF7/MX cells assessed as Hoechst 33342 accumulation preincubated for 30 mins by Fluorometry; format: cell-based
# T1 sequence (Q9UNQ0 whole entry): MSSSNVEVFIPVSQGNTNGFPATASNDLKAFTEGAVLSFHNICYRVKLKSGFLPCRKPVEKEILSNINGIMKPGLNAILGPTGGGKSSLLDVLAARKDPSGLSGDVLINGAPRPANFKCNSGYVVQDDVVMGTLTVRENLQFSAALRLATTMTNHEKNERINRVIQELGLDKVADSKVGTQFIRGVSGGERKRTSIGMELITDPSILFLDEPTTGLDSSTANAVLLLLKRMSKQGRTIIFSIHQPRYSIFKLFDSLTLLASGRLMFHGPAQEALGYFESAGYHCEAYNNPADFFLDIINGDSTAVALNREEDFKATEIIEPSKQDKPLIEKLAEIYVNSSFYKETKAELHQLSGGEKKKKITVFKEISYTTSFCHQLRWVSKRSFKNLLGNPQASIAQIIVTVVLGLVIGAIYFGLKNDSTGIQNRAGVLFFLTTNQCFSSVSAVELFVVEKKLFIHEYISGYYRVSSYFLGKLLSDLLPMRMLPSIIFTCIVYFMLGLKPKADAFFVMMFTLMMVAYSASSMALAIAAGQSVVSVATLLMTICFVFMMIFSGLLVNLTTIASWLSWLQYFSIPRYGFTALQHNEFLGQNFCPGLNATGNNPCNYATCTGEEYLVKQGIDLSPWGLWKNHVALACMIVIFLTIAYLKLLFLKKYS
# Outline: (§3)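 Cells washed three times in Krebs-HEPES buffer, about 20,000 per well, preincubated with test compound at varied concentrations for 30 min at 37 °C, 5% CO2. Hoechst 33342 then added (final 1 µM). Fluorescence (ex 355, em 460 nm) read every 60 s up to 120 min at 37 °C. KHB background subtracted, 100–109 min mean plotted, four-parameter logistic fit; ≥3 independent experiments.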
# [7] = target: T1, Broad substrate specificity ATP-binding cassette transporter ABCG2; assay: Inhibition of human BCRP expressed in MDCK2 cells assessed as Hoechst 33342 accumulation preincubated for 30 mins by fluorimetry; format: cell-based, MDCK-II; outline: as §3
# [8] = tested on: MDCK-II; assay: Potentiation of SN-38 anticancer activity against MDCK2 cells expressing human BCRP after 72 hrs by MTT assay; format: functional, cell-based; details: Canis lupus familiaris; outline: as §2
SMILES,inhibition (INH) [1],inhibition (INH) [2],IC50 ([6]; read-out: IC50),IC50 ([7]; read-out: IC50),IC50 ([6]; mcf7/mx),IC50 ([7]; mdck-ii),Activity [3],Activity [4],Activity [5],Activity [8]
COc1cc(O)c(C(=O)/C=C/c2ccc(OC)c(OC)c2)c(OC)c1,Active,Not Active,0.75 µM,0.53 µM,,,Active,Active,Active,
COc1ccc(/C=C/C(=O)c2c(O)cc(OC)cc2OC)cc1 [FLAVOKAWAIN A],Active,Not Active,5.83 µM,3 µM,,,,,,
COc1ccc(/C=C/C(=O)c2ccc3ccccc3c2O)cc1OC,Active,Not Active,2.5 µM,1.95 µM,,,,,,
COc1ccc(/C=C/C(=O)c2c(O)ccc3ccccc23)cc1,Active,Not Active,3.81 µM,2.89 µM,,,,,,
COc1ccc(/C=C/C(=O)c2c(O)ccc3ccccc23)cc1OC,Active,Not Active,1.84 µM,0.72 µM,,,,,,Dose-dependent effect
O=C(/C=C/c1ccccc1Cl)c1ccccc1,Active,Not Active,,,Not Active,Not Active,,,,
COc1ccc(C(=O)/C=C/c2ccc(OC)c(OC)c2)c(OC)c1,Active,Not Active,2.2 µM,1.03 µM,,,,,,
COc1ccc(C(=O)/C=C/c2ccc(OC)c(OC)c2)c(O)c1,Active,Not Active,2.17 µM,1.06 µM,,,,,,
COc1cc(O)c(C(=O)/C=C/c2ccccc2Cl)c(OC)c1,Active,Not Active,5.27 µM,2.82 µM,,,,,,
COc1cccc(/C=C/C(=O)c2ccc3ccccc3c2O)c1,Active,Not Active,11.9 µM,5.68 µM,,,,,,
O=C(/C=C/c1ccccc1)c1ccc2ccccc2c1O,Active,Not Active,24.3 µM,9.23 µM,,,,,,
COc1ccc(C(=O)/C=C/c2ccccc2Cl)c(OC)c1,Active,Not Active,3.13 µM,2.63 µM,,,,,,
COc1ccc(/C=C/C(=O)c2ccc(OC)c(OC)c2)cc1OC,Active,Not Active,3.28 µM,3.8 µM,,,,,,

# The next lines start with results.
inhibition (INH) [1],inhibition (INH) [2],IC50 ([6]; read-out: IC50),IC50 ([7]; read-out: IC50),IC50 ([6]; mcf7/mx),IC50 ([7]; mdck-ii),SMILES,Activity [3],Activity [4],Activity [5],Activity [8]
Active,Not Active,4.2 µM,2.2 µM,,,COc1ccc(/C=C/C(=O)c2ccc(OC)cc2O)cc1,,,,
Active,Not Active,,,Not Active,Not Active,COc1ccc(C(=O)/C=C/c2ccc(Cl)c(Cl)c2)c(O)c1,,,,
Active,Not Active,6.85 µM,3.32 µM,,,COc1ccc(C(=O)/C=C/c2ccccc2Cl)c(O)c1,,,,
Active,Not Active,,,Not Active,Not Active,"O=C(/C=C/c1ccccc1)c1ccc(O)cc1O [2',4'-DIHYDROXYCHALCONE]",,,,
Active,Not Active,13.5 µM,10.7 µM,,,COc1ccc(C(=O)/C=C/c2ccc(Cl)cc2)c(O)c1,,,,
Active,Not Active,3.15 µM,1.47 µM,,,COc1cccc(/C=C/C(=O)c2ccc(OC)cc2O)c1,,,,
Active,Not Active,33.3 µM,12 µM,,,COc1ccc(/C=C/C(=O)c2ccc(O)cc2O)cc1,,,,
Active,Not Active,6.07 µM,6.37 µM,,,O=C(/C=C/c1ccc(Cl)cc1)c1ccc(O)cc1O,,,,
Active,Not Active,31 µM,30.9 µM,,,COc1ccc(C(=O)/C=C/c2ccccc2)c(O)c1,,,,
